4 molecules from ChEMBL document CHEMBL1156002, “Synthesis, Raman, FT-IR, NMR spectroscopic characterization, antimicrobial activity, cytotoxicity and DNA binding of new mixed aza-oxo-thia macrocyclic compounds” (2009) can be followed below.

Values after ≈ are worked out from the molar mass of the structure shown. Active and inactive are the calls of the source. The rule behind the calls is not given here.

The test system of experiment [1] is Escherichia coli. Briefly: Antibacterial activity against Escherichia coli ATCC 11230 after 24 hrs by broth micro dilution method. Format: functional. The conditions noted are these: ATCC 11230, 24 h.
Experiment [2] deals with Staphylococcus aureus. In words: Antibacterial activity against Staphylococcus aureus ATCC 6538 after 24 hrs by broth micro dilution method. The format is functional. Particulars: ATCC 6538, 24 h.
The subject of experiment [3] is Proteus vulgaris. Briefly: Antibacterial activity against Proteus vulgaris ATCC 8427 after 24 hrs by broth micro dilution method. The format is functional. Particulars: ATCC 8427, 24 h.
In experiment [4] the test system is Listeria monocytogenes. In words: Antibacterial activity against Listeria monocytogenes ATCC 15313 after 24 hrs by broth micro dilution method. Format: functional. The conditions noted are these: ATCC 15313, 24 h.
Experiment [5] deals with Rhodotorula mucilaginosa. Briefly: Antifungal activity against Rhodotorula rubra DSM 70403 after 24 hrs by broth micro dilution method. The format is functional. Particulars: DSM 70403, 24 h. In outline:
(§1)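 Broth microdilution was run in cation-adjusted Mueller Hinton Broth. Compounds were dissolved in DMSO at 2 mg mL^-1 and serially diluted two-fold. Yeast precultures were grown in Malt Extract Broth for 48 h. The final inoculum was about 10⁶ cfu mL^-1, and plates were incubated at 37 °C for 24 h. The MIC was read from this series.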

Experiment [6] has as its system Hanseniaspora guilliermondii. Briefly: Antifungal activity against Hanseniaspora guilliermondii DSM 3432 after 24 hrs by broth micro dilution method. Format: functional. Particulars: DSM 3432, 24 h. In outline:
as §1

The test system of experiment [7] is Debaryomyces hansenii. Briefly: Antifungal activity against Debaryomyces hansenii DSM 70238 after 24 hrs by broth micro dilution method. The conditions noted are these: DSM 70238, 24 h. Format: functional. In outline: as §1
A short description of experiment [8]: Cytotoxicity against human 23132/87 cells assessed as cell viability at 100 uM after 24 hrs by MTT assay. The format is functional. Particulars: 23132-87, 24 h, read-out: Activity. The procedure, abridged: (§2)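 Cells were seeded at 3.10³–5.10³ per well in RPMI 1640 with 10% FBS, 4 mM L-glutamine and penicillin/streptomycin, then held 24 h at 37 °C under 5% CO₂. Ligands (DMSO, final 0.5% v/v) were added at 0.1–100 for 24 or 48 h. MTT was added for 4 h and dissolved in 50% DMF/5% SDS. A570 was read, and cytotoxicity was calculated as 100×(OD treated/OD untreated).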

The nature of experiment [9]: Cytotoxicity against human 23132/87 cells assessed as cell viability at 100 uM after 48 hrs by MTT assay. The format is functional. Particulars: 23132-87, 48 h, read-out: Activity. In outline:
as §2

For experiment [10], the system named is 23132-87. Briefly: Induction of apoptosis in human 23132/87 cells assessed as change in nuclear appearance at 100 uM after 24 hrs by hoechst nuclear staining. The format is functional, cell-based. The procedure, abridged:
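Cells grown in 6-well plates were treated for 24 h, washed three times in PBS and fixed in ice-cold methanol for 10 min. They were stained with Hoechst 33258 for 5 min, destained in double-distilled water for 5 min and examined by fluorescence microscopy. Untreated and DMSO-treated cells served as controls.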

Experiment [11] has as its system Calf thymus DNA. Briefly: Binding affinity to calf thymus DNA assessed as change in electromagnetic spectrum at 500 uM by UV-vis spectroscopy. Format: nucleic-acid assay. Particulars: Bos taurus. In outline:
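CT-DNA was prepared in ddH₂O and judged protein-free by an A260/A280 ratio of 1.8:1. UV–visible absorption spectra of the DNA solution were recorded without ligand and with increasing ligand amounts.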

The test system of experiment [12] is Escherichia coli. In words: Antibacterial activity against Escherichia coli ATCC 11230 after 24 hrs by agar disk diffusion assay. The format is functional. In outline:
(§3)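 Disk diffusion with sterile 6 mm discs loaded with DMSO solutions of the test agents and placed on inoculated agar. Bacteria were pre-grown in Nutrient Broth at 30 °C for 24 h, and plates were incubated at 35 °C for 24 h. Each plate carried a reference antibiotic disc matched to the organism, and a DMSO-only solvent control was run.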

For experiment [13], the system named is Klebsiella pneumoniae. In words: Antibacterial activity against Klebsiella pneumoniae UC57 after 24 hrs by agar disk diffusion assay. Format: functional. The procedure, abridged: as §3

On to `O=C1CSSCC(=O)Nc2nc(nc(-c3ccccc3)n2)NC(=O)CSSCC(=O)Nc2nc(nc(-c3ccccc3)n2)N1`, for which the MIC in [1] came out at 25 µg/mL (≈ 37.5 µM); in [2] it was 12.5 µg/mL (≈ 18.7 µM); in experiment [3], 25 µg/mL (≈ 37.5 µM); in experiment [4], 25 µg/mL (≈ 37.5 µM); in [5] it was 3.12 µg/mL (≈ 4.69 µM); in experiment [6], 1.56 µg/mL (≈ 2.34 µM). For the same molecule, the MIC in experiment [7] is 1.56 µg/mL (≈ 2.34 µM). For the same molecule, the viability at 100 µM in experiment [8] and in experiment [9] was > 86% in each case. Moreover, the outcome in [10] and in experiment [11] was inactive. Besides, the “inhibition zone (IZ)” value in experiment [12] stood at 10 mm; in experiment [13] it was 15 mm.

Take `O=C1CCSSCCC(=O)Nc2nc(nc(-c3ccccc3)n2)NC(=O)CCSSCCC(=O)Nc2nc(nc(-c3ccccc3)n2)N1`: the MIC in [1] turned out to be 25 µg/mL (≈ 34.6 µM); in experiment [2], 12.5 µg/mL (≈ 17.3 µM); in experiment [3], 12.5 µg/mL (≈ 17.3 µM); in experiment [4] it was 25 µg/mL (≈ 34.6 µM); in [5] it was 3.12 µg/mL (≈ 4.32 µM); in experiment [6] it was 1.56 µg/mL (≈ 2.16 µM). The molecule further came in with an MIC in [7] of 1.56 µg/mL (≈ 2.16 µM). For the same molecule, the viability at 100 µM in experiment [8] and in [9] was > 86% throughout. Further, the result in experiment [10] and in experiment [11] was inactive. Further, the “inhibition zone (IZ)” value in [12] is listed as 10 mm; in experiment [13], 16 mm.

Consider `O=C1CSCC(=O)Nc2nc(nc(-c3ccccc3)n2)NC(=O)CSCC(=O)Nc2nc(nc(-c3ccccc3)n2)N1`, for which the MIC in experiment [1] was found to be 25 µg/mL (≈ 41.5 µM); in experiment [2], 12.5 µg/mL (≈ 20.7 µM); in [3] it was 12.5 µg/mL (≈ 20.7 µM); in experiment [4], 25 µg/mL (≈ 41.5 µM); in experiment [5] it was 6.25 µg/mL (≈ 10.4 µM); in experiment [6], 1.56 µg/mL (≈ 2.59 µM). The lowest concentration to inhibit growth in experiment [7] (MIC) was 3.12 µg/mL (≈ 5.19 µM). Besides, the viability at 100 µM in experiment [8] and in experiment [9] was > 86% throughout. Moreover, the result in [10] and in experiment [11] was inactive. The “inhibition zone (IZ)” value turned out to be 10 mm in [12] and 13 mm in experiment [13].

`O=C1CCSCCC(=O)Nc2nc(nc(-c3ccccc3)n2)NC(=O)CCSCCC(=O)Nc2nc(nc(-c3ccccc3)n2)N1`: the MIC in [1] is 25 µg/mL (≈ 37.9 µM); in experiment [2], 25 µg/mL (≈ 37.9 µM); in experiment [3], 25 µg/mL (≈ 37.9 µM); in experiment [4] it was 25 µg/mL (≈ 37.9 µM); in experiment [5] it was 6.25 µg/mL (≈ 9.49 µM); in [6], 1.56 µg/mL (≈ 2.37 µM). This molecule also gave an MIC in experiment [7] of 3.12 µg/mL (≈ 4.74 µM). Also, the viability at 100 µM in experiment [8] and in [9] was > 86% each time. Besides, the result in experiment [10] and in [11] was inactive. The “inhibition zone (IZ)” value in experiment [12] amounted to 10 mm; in experiment [13], 13 mm.
